Screening results deposited in PubChem BioAssay by Sanford-Burnham Center for Chemical Genomics.
FLuc inhib CS = Photinus pyralis luciferase inhibition counter-screen; inhibition, % at 10 µM; ATPLite firefly luciferase biochemical luminescence, 10 min; P08659; actives 1.5% (n = 200,000);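 active = inhibition above about 50% when tested at 10 µM, limit read from the data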
Target sequence (P08659 whole entry, looked up): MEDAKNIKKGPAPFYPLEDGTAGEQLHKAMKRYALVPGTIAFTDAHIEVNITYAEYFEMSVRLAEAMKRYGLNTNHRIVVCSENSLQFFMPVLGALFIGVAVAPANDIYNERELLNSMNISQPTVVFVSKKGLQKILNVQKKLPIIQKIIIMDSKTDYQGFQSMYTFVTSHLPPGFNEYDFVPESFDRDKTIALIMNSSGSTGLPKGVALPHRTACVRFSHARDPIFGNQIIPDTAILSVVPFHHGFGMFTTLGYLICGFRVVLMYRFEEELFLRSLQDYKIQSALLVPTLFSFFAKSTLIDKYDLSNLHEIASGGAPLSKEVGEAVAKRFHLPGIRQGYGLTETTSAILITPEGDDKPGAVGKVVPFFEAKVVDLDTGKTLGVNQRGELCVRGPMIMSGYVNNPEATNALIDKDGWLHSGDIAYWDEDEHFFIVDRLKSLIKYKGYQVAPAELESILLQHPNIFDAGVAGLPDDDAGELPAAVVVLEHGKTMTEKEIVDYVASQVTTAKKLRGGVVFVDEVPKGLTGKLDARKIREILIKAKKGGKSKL
Diaphorase act = counter-screen for diaphorase-based assays: diaphorase activators and chemical reducers | Diaphorase/resazurin coupled assay, resorufin fluorescence, 16 min; stronger effect = higher value; 1 = vehicle wells, 0 = NADH-free wells | activation factor at 20 µM | actives 0.005% (n = 190,000);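 active = diaphorase activity raised at least twofold by the compound at 20 µM; inactive = activation factor below 2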
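Material: purified diaphorase enzyme from Clostridium kluyveri; Also added: 0.114 mM NADH and 0.1 mM resazurin, final amounts; Doses: single compound dose of 20 µM, 1% DMSO final; Times: 16 min enzyme reaction, ambient temperature; Detection: resorufin fluorescence, excitation 544 nm, emission 590 nm; Measure: increased resorufin signal from activators or reducing compounds.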
G6PDH counter = counter-screen for G6PDH assay hits: L. mesenteroides G6PDH inhibition; inhibition, % at 5 µM; actives 0.12% (n = 200,000); Purified L. mesenteroides G6PDH, diaphorase/resazurin coupled fluorescence, 45 min; in the data active = inhibition above about 50%
FLuc stim CS = affects firefly luciferase, flagging false hits in luciferase stimulation screens. ATPlite luciferase biochemical, luminescence, 10 min; 0 = ATP-free wells, 1 = DMSO control. activation factor at 10 µM. 200,000 tested, under 10 active. AID 1027;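 active = luciferase activation factor, scaled between plate controls, of at least 2 with compound at 10 µM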
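test system = cell-free luciferase reagent | medium = PBS as buffer for the ATP substrate | dosing = test compounds dosed from 2 mM stocks in 100% DMSO | incubation = 10 min at ambient temperature | detection = luminescence measurement of luciferase light output | benchmarks = low control with PBS replacing ATP, high control enzyme plus ATP without compound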
Diaphorase inh = inhibits diaphorase or chemically oxidizes, flagging diaphorase assay artifacts | diaphorase resazurin-to-resorufin fluorescence, NADH, 16 min; bacterial (C. kluyveri) enzyme, not human | inhibition, % at 20 µM | actives 0.69% (n = 190,000) | AID 1217;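 active = primary screen inhibition at 20 µM above a set limit, cut at about 50% in these data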;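 note: plate controls were DMSO with full reaction for no effect and wells lacking NADH for full effect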
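Assay system – diaphorase enzyme from Clostridium kluyveri · Amount – diaphorase 0.14 U/mL (working solution) · Times – reaction incubation of 16 min at room temperature · Controls – No-NADH positive control and DMSO neutral control · Signal – resorufin fluorescence 544/590 nm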
* marks the source's active call; other numbers are inactive results. Hits are enriched below; roughly 2.3% of the tested compounds scored in any of these assays.

SMILES	FLuc inhib CS	Diaphorase act	G6PDH counter	FLuc stim CS	Diaphorase inh
O=C1NCCCc2c1oc1ccc(O)cc21	7.0	1.1	10.5	0.9	-14.3
COc1ccc2c(=O)c(-c3ccccc3)coc2c1	69.6*	0.9	0.8	0.3	5.3
COCCNC(=O)CC(=O)N/N=C/c1ccc(C(=O)OC)cc1	-5.6	0.9	14.4	1.1	11.4
CCn1ncc(C2=NOC(C(=O)Nc3cccc(O)c3)C2)c1C (configuration not stated)	-3.4	1	2.4	1	2.5
COc1ccc(OC)c2[nH]c(=O)c(CCNC(=O)c3cc4ccccc4o3)cc12	-5.6	0.4	-37.2	1.1	58.5*
O=C(/C(C=Nc1ccc(F)cc1)=C(/O)c1ccco1)C(F)(F)F	79.3*	1	20.7	0.2	-0.6
c1ccc(-c2ccccc2OCCCCN2CCCCCC2)cc1	-7.3	0.9	7.3	1.1	9.0
Brc1ccc(-c2nc(-c3ccccn3)no2)o1	73.9*	0.9	10.4	0.3	9.5
CCOC(=O)C1(Cc2ccccc2C(F)(F)F)CCN(CC2CC2)CC1	-8.1	0.9	-1.8	1.1	7.8
O=C(/C=C/c1ccco1)Nc1ccccn1	69.1*	0.9	-0.7	0.3	14.8
O=C(Nc1cccnc1)c1cc(-c2ccc3c(c2)OCO3)on1	68.2*	0.9	1.6	0.3	6.2
Cc1ccsc1C(=O)Nc1ccc2c(c1)OCCO2	78.6*	0.9	-6.5	0.2	6.7
Nn1c(SCC(=O)Nc2cc(S(=O)(=O)N3CCOCC3)ccc2Cl)nnc1-c1cccnc1	-5.4	0.9	8.9	1.1	8.6
COc1ccc(-c2nsc3c(N4CCN(S(=O)(=O)c5ccccc5F)CC4)ncnc23)cc1	-4.3	1	4.8	1	-3.8
O=C(O)C1CC(O)CN1c1nc(Cl)ccc1[N+](=O)[O-] (configuration not stated)	-8.6	0.5	37.6	1.1	49.9
CCNC(=S)NNC(=O)c1cc(-c2cccc(OC)c2)nc2ccccc12	83.2*	1	1.4	0.2	-2.4
O=C(/C=C/c1ccco1)Nc1cccc2cccnc12	26.9	0.4	-7.6	0.7	63.3*
Cc1csc(NC(=O)c2cn3ccccc3n2)n1	93.5*	0.8	5.9	0.1	18.1
CCOC(=O)c1c(C)oc2c1c1c(c3ccccc32)OCN(Cc2cccnc2)C1	-2.5	0.5	13.1	1	53.1*
Cc1ccc(NC(=O)c2cc(C)on2)cc1	45.3	1	3.0	0.5	-2.8
O=C(c1ccc(Cn2c(=S)[nH]c3ccccc3c2=O)cc1)N1CCN(c2ccccn2)CC1	-1.4	0.7	-3.4	1	25.8
CCn1cnc2cc(NC(=O)c3ccco3)ccc21	66.3*	0.9	6.9	0.3	11.0
CSc1ccccc1-c1nnc(-c2ccccc2)o1	64.2*	0.8	-10.6	0.4	15.3
O=C(COc1ccccc1O)N1CCN(C(=O)c2ccco2)CC1	-10.5	0.9	6.1	1.1	6.6
O=c1oc2ccccc2c(O)c1/C=N/c1ncccn1	-0.7	0.9	10.5	1	7.8
SMILES	FLuc inhib CS	Diaphorase act	G6PDH counter	FLuc stim CS	Diaphorase inh
CCn1ccc(C(=O)Nc2ccc(Cl)cn2)n1	11.1	0.8	-2.2	0.9	21.5
O=C(CSCc1cccc(Cl)c1)Nc1ccccc1-c1ccccc1	-8.3	0.8	-5.1	1.1	23.4
CNc1ccc(Br)cc(C(=O)/C=C/c2cccc(Cl)c2Cl)c1=O	4.0	0.3	30.7	1	67.7*
Cc1ccc(CNC(=O)COc2ccc(C(=O)c3ccc(F)cc3)cc2)cc1	2.3	1	-5.2	1	1.0
CCOC(=O)c1cnc2c(-c3ccccc3)c(C)nn2c1N	14.4	0.8	3.9	0.9	15.2
O=C(NCCc1ccccc1)c1ccncc1	-4.7	1.1	12.2	1	-7.5
CC1CN(C2=Nc3cccc4cccc2c34)CC(C)O1 (configuration not stated)	0.5	0.9	10.3	1	10.2
O=S(=O)(Nc1cc(Sc2ncn[nH]2)c(O)c2ccccc12)c1ccccc1	1.0	0.8	54.5*	1	17.5
Cc1nnc(Sc2cc(NCCCO)c([N+](=O)[O-])c3nonc23)s1	-4.4	0.4	21.5	1	59.3*
Cc1cc(O)ccc1Nc1nc2ccccc2nc1Nc1ccc(O)cc1C	-5.2	0.4	15.2	1.1	58.9*
